In brackets after ≈: the same amount, converted by molar mass.
Assays:
[1] = (§1) Permeability from apical to basolateral side of the human Caco-2 cells at pH 7.4; assay type: ADME, cell-based; settings: Caco-2, pH 7.4, read-out: permeability
Method in brief: (§2)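 Caco-2 permeability measured in the apical-to-basal direction at pH 7.4.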

[2] = Lipophilicity, log D at pH 7.4; assay type: physicochemical; settings: buffer
Hepatitis C virus = assay: Antiviral activity against Hepatitis C virus subtype 1b infected in human Huh7 cells assessed as inhibition of viral RNA replication; assay type: functional, organism-based, Hepacivirus hominis, genotype 1b, Huh-7; settings: Hepatitis C virus, genotype 1b, Huh-7; read-out: EC50
Method in brief: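 Stable subgenomic HCV genotype 1b replicon in Huh-7 cells carrying a modified luciferase reporter. EC50 from duplicate or more determinations. Some inhibitors were also run in a 72 h replicon format, with HCV RNA normalized to total cellular RNA. Cytotoxicity checked as TC50.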

Cytochrome P450 3A4 = Cytochrome P450 3A4 (Homo sapiens, UniProt P08684); assay: Inhibition of CYP3A4; assay type: ADME
Method in brief: (§3)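 IC50s measured against CYP 1A2, 2C9, 2C19, 2D6 and 3A4 isozymes. The value reported is the lowest IC50, taken against the most sensitive isozyme.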

[3] = Inhibition of calf thymus DNA-directed RNA polymerase 2; set-up: species or system Bos taurus
[4] = Inhibition of histidine-tagged HCV NS5Bdelta21 by scintillation proximity assay; set-up: species or system Hepacivirus hominis
Method in brief: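 Soluble truncated NS5B at 12 nM. Reaction contains 0.01% w/v BSA, with no dodecyl-β-D-maltoside or IGEPAL. Other conditions follow an earlier method. IC50 is the mean of duplicate experiments on two separate weighings.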

[5] = Equilibrium solubility at pH 7.2 with amorphous solid after 24 hrs by shake flask method; assay type: physicochemical; settings: buffer
[6] = Half life in human liver microsomes at 2 uM; assay type: ADME, Microsome
Method in brief: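 Human liver microsomes incubated with test compound at 2 µM. Stability reported as T1/2 in min.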

Cytochrome P450 2C19 = Cytochrome P450 2C19 (Homo sapiens, UniProt P33261); assay: Inhibition of CYP2C19; assay type: ADME; method in brief: as §3
Caco-2 = assay: as §1; assay type: ADME, cell-based; settings: caco-2, pH 7.4, BLD = below limit of detection; method in brief: as §2
[7] = Half life in rat liver microsomes at 2 uM; assay type: ADME, Microsome
Cytochrome P450 2C9 = Cytochrome P450 2C9 (Homo sapiens, UniProt P11712); assay: Inhibition of CYP2C9; assay type: ADME; method in brief: as §3
Sequence of Cytochrome P450 2C9 (P11712 whole entry): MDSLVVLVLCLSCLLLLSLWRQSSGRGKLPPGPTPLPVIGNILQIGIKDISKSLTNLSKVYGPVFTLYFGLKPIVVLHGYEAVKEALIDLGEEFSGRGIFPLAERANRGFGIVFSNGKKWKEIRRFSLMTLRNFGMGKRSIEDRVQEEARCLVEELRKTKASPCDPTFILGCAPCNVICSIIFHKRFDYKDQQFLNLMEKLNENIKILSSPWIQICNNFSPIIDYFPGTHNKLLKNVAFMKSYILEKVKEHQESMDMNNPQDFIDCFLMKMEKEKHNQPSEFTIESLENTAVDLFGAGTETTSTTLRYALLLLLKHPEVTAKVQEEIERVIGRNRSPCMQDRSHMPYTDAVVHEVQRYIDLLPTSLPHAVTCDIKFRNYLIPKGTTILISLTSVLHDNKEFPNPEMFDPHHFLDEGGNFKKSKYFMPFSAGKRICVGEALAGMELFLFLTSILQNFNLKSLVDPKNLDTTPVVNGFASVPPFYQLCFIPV

Sequence of Cytochrome P450 3A4 (P08684 whole entry): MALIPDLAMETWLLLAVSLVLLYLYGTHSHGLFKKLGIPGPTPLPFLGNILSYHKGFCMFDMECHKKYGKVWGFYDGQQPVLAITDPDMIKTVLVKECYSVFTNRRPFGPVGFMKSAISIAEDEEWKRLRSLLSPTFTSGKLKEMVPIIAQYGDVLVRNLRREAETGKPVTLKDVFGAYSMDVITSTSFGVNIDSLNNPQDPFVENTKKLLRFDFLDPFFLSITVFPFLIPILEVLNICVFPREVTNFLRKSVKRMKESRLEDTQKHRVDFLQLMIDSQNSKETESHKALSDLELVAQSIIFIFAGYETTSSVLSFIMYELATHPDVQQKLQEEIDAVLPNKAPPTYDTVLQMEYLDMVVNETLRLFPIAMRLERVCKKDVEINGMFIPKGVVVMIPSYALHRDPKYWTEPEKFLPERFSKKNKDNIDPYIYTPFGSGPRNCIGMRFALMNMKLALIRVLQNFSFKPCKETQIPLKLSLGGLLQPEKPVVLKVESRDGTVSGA
Sequence of Cytochrome P450 2C19 (P33261 whole entry): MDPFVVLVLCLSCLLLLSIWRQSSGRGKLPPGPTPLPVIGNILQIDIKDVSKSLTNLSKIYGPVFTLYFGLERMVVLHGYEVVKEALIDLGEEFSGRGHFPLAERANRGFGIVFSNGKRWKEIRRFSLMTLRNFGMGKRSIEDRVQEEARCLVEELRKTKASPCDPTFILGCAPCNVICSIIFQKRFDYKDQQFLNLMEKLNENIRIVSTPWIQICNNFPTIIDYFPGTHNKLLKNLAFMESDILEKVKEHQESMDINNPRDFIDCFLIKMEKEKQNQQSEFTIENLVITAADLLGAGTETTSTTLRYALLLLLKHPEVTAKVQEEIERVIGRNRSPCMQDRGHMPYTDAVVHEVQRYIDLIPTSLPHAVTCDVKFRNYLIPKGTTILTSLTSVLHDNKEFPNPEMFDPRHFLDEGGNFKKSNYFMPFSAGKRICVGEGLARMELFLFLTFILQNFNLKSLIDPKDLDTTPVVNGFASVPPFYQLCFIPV

SMILES	Papp A→B [1] [×10⁻⁶ cm/s]	logD [2]	EC50 (Hepatitis C virus) [nM]	IC50 (Cytochrome P450 3A4)	IC50 [3] [µM]	IC50 [4] [nM]	solubility thermodynamic at 24 h [5] [µg/mL]	half-life at 2 µM [6] [min]	IC50 (Cytochrome P450 2C19) [µM]	IC50 (Cytochrome P450 3A4; read-out: IC50) [µM]	permeability (Caco-2)	half-life at 2 µM [7] [min]	IC50 (Cytochrome P450 2C9) [µM]
CN(C)C(=O)Cn1c(-c2ccoc2)c(C2CCCCC2)c2ccc(C(=O)O)cc21	12.8	1.45	800	>= 26 uM	> 250	20	240 (≈ 608 µM)	250	–	–	–	–	–
Cn1c(-c2ccoc2)c(C2CCCCC2)c2ccc(C(=O)O)cc21	–	3.26	4200	–	–	16	–	–	–	–	–	–	–
O=C(O)c1ccc2c(C3CCCCC3)c(-c3ccccc3)n(CC(=O)N3CCC(N4CCCC4)CC3)c2c1	< 0.1	–	380	–	> 250	40	47 (≈ 91.5 µM)	111	–	–	–	–	–
O=C(O)c1ccc2c(C3CCCCC3)c(-c3ccoc3)n(CC(=O)N3CCC(N4CCCC4)CC3)c2c1	1.4	–	380	–	> 250	20	79 (≈ 157 µM)	> 300	–	–	–	–	–
O=C(O)c1ccc2c(C3CCCCC3)c(-c3cccs3)n(CC(=O)N3CCC(N4CCCC4)CC3)c2c1	0.2	–	460	–	> 250	20	60 (≈ 115 µM)	> 300	≥ 11	–	–	–	–
CCN1CCN(C(=O)Cn2c(-c3ccoc3)c(C3CCCCC3)c3ccc(C(=O)O)cc32)CC1	6.5	–	410	–	> 250	30	12 (≈ 25.9 µM)	> 300	–	≥ 16	–	–	–
CC(C)N1CCN(C(=O)Cn2c(-c3ccoc3)c(C3CCCCC3)c3ccc(C(=O)O)cc32)CC1	7	–	830	–	> 250	40	18 (≈ 37.7 µM)	> 300	–	≥ 8	–	–	–
CN(CCO)C(=O)Cn1c(-c2ccoc2)c(C2CCCCC2)c2ccc(C(=O)O)cc21	–	–	1500	–	> 250	20	1300 (≈ 3060 µM)	275	–	–	BLD	–	–
O=C(O)c1ccc2c(C3CCCCC3)c(-c3ccoc3)n(CC(=O)N3CCOCC3)c2c1	5.2	–	600	–	> 250	30	105 (≈ 241 µM)	> 300	–	–	–	288	≥ 24

Source: ChEMBL document CHEMBL1156857, “N-Acetamideindolecarboxylic acid allosteric 'finger-loop' inhibitors of the hepatitis C virus NS5B polymerase: discovery and initial optimization studies” (Bioorg Med Chem Lett, 2010)
